# Screening data as filed in PubChem BioAssay.
# PMI act = phosphomannose isomerase (human) activation; P34949; purified human PMI, coupled resazurin fluorescence, 20 min; stronger effect = higher value; 1 = vehicle control, 0 substrate-free wells; activation factor at 20 µM; actives 0.005% (n = 190,000); AID 1214;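 active means activation factor of 2 or more at 20 µM, relative to plate controls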
# Target sequence (P34949 whole entry, looked up): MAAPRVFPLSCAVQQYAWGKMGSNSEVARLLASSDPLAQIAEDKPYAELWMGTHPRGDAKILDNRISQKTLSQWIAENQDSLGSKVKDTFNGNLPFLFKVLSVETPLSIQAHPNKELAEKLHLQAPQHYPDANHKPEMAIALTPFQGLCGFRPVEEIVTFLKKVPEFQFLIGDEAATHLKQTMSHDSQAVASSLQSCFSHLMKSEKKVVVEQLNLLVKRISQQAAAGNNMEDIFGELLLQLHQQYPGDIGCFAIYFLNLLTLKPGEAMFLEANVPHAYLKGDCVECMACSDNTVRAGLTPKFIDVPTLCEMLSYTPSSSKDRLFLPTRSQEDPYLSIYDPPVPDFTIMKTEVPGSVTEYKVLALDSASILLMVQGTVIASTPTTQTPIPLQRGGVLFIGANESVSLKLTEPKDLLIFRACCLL
# Diaphorase inh = diaphorase inhibition or chemical oxidation counter-screen. diaphorase resazurin-to-resorufin fluorescence, NADH, 16 min; bacterial (C. kluyveri) enzyme, not human. inhibition, % at 20 µM. actives 0.69% (n = 190,000). AID 1217;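 active means primary screen inhibition at 20 µM above a set limit, cut at about 50% in these data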
#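 Test system: diaphorase enzyme from Clostridium kluyveri; amount: diaphorase at 0.14 U/mL in enzyme working solution; detection: fluorescence of resorufin formed from resazurin, Ex 544/Em 590 nm; times: reaction incubation of 16 min at room temperature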
# PMI act satM6P = PMI (human) activation, high substrate; coupled PMI enzyme assay, resazurin fluorescence, 20 min; stronger effect = higher value; 1 = untreated enzyme, 0 = substrate-free blank; actives 0.34% (n = 190,000); activation factor at 20 µM; P34949;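 active means activation factor of 2 or more at 20 µM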
#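 Technique: Diaphorase-driven resazurin-to-resorufin fluorescence, excitation 544, emission 590 nm | Assay system: Human PMI in coupled enzyme assay | Times: Enzyme reaction with compound 20 min at room temperature | Medium: HEPES-buffered pH 7.4 with magnesium and detergent | Reagent: Mannose-6-phosphate 1.0 mM (near-saturating) plus 0.22 mM NADP+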
# Diaph act CS = diaphorase activation or chemical reduction counter-screen; Diaphorase/resazurin coupled assay, resorufin fluorescence, 16 min; stronger effect = higher value; 1 = vehicle wells, 0 = NADH-free wells; activation factor at 20 µM; actives 0.005% (n = 190,000); AID 1229;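 active means diaphorase activity raised at least twofold by the compound at 20 µM; inactive means activation factor below 2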
#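 Material: Purified diaphorase enzyme from Clostridium kluyveri | Buffer or medium: 50 mM HEPES pH 7.4 with 4.542 mM MgCl2, 0.005% Tween 20 | Times: 16 min enzyme reaction, ambient temperature | Signal: Red resorufin fluorescence at 544/590 nm excitation/emission | Measure: Increased resorufin signal from activators or reducing compounds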
# G6PDH counter = L. mesenteroides G6PDH inhibition counter-screen; Purified L. mesenteroides G6PDH, diaphorase/resazurin coupled fluorescence, 45 min; actives 0.12% (n = 200,000); inhibition, % at 5 µM; AID 1020; in the data active means inhibition above about 50%
# Numbers stand for hits; i = inactive; nt = no result shown. This is a sample that favours compounds with a hit; in the whole collection about 1.1% have one here.
SMILES,PMI act,Diaphorase inh,PMI act satM6P,Diaph act CS,G6PDH counter
Cc1c(C(N)=O)sc2ncn(CC(=O)NCCc3ccccc3)c(=O)c12,i,i,i,i,i
O=C(COC(=O)c1ccco1)NCc1ccc(F)cc1,i,i,i,i,i
CCCCCNC(=O)c1ccc2c(=O)[nH]c3c(C(=O)NCC4CCCO4)sc(=S)n3c2c1 (stereo unspecified),i,65,i,i,i
FC(F)(Cl)c1nnc2ccc(Cl)nn12,i,i,i,i,i
CCCC[n+]1ccn(C2=C([O-])c3ccccc3C(=O)/C2=N\S(=O)(=O)c2ccccc2)c1,i,i,i,i,56.3
COc1cc(OC)c2c(=O)cc(-c3ccccc3)oc2c1,i,55,i,i,i
CN(CC(=O)Nc1ccc(Cl)cc1)c1ccc(S(=O)(=O)N2CCCCC2)cc1[N+](=O)[O-],i,i,i,i,i
Cn1c(=O)[nH]c(=O)c2c1nc(N1CCCCCC1)n2CCOc1ccccc1,nt,nt,nt,nt,i
Cc1ccccc1C(=O)Nc1ccc2c(C#N)c3nc4ccccc4nc3n2c1,i,72.1,i,i,i
Cc1nc2c(-c3ccc(F)cc3)cnn2c2c1CCC2,i,i,i,i,i
COc1cc([N+](=O)[O-])cc(/C=N/NC(=O)CC#N)c1O,i,51.1,i,i,i
CCCCc1ccc(NC(=S)NCc2ccccc2OC)cc1,i,i,i,i,i
Cc1ccc(C)c(S(=O)(=O)Nc2ccc(C(N)=O)cc2)c1,i,57.3,i,i,i
O=C(Nc1ccc2nc(-c3ccccn3)c(-c3ccccn3)nc2c1)N1CCOCC1,i,58,i,i,i
O=C1NCCCC2c3cc(O)c4ccccc4c3OC12N1CCCCC1 (stereo unspecified),i,i,i,i,55.5
CCn1c(SCC(=O)O)nnc1-c1cccnc1,i,i,i,i,i
ClCc1ncc(-c2ccc(Cl)cc2)o1,i,i,i,i,i
Cc1cc(C)c2nc(N3CCC(C(=O)NCCCN4CC(C)CC(C)C4)CC3)sc2c1 (stereo unspecified),i,i,i,i,i
O=[N+]([O-])c1c(NCCO)cc(N2CCCCC2)c2nonc12,i,52,i,i,i
COc1ccc2c(c1O)-c1ccccc1CCN(C)C2,i,i,i,i,i
COc1ccc(OC)c2[nH]c(=O)c(CCNC(=O)c3cc4ccccc4o3)cc12,i,58,i,i,i
NC(=S)N/N=C/c1ccc(Br)o1,i,i,i,i,i
CCCN1CCCc2cc(CN)ccc21,i,i,i,i,54
O=C(CNc1ccc2ccccc2c1)N/N=C/c1cc2ccccc2nc1Cl,i,52,i,i,i
NCCCCC(NC(=O)C1CCCN1C(=O)C1CSSCC(N)C(=O)NC(Cc2ccc(O)cc2)C(=O)NC(Cc2ccccc2)C(=O)NC(CCC(N)=O)C(=O)NC(CC(N)=O)C(=O)N1)C(=O)NCC(N)=O (stereo unspecified),i,i,i,i,i
SMILES,PMI act,Diaphorase inh,PMI act satM6P,Diaph act CS,G6PDH counter
O=C(O)/C(=C\c1ccccc1Cl)c1ccc(S(=O)(=O)N2CCCCC2)s1,i,i,i,i,i
O=C1Nc2cc(S(=O)(=O)N3CCCC3)ccc2N2CCCC12 (stereo unspecified),i,i,2,i,i
CN1C[C@@H]2C[C@@H](c3cccn3-c3nccs3)N3CCC[C@@]23C1=O,i,i,i,i,i
Cc1ccc(S(=O)(=O)N2CCC(C(=O)O)CC2)cc1,i,i,i,i,i
COCCN(C(=O)CNC(=O)c1cccs1)C(C(=O)NC(C)(C)C)c1ccccc1 (stereo unspecified),i,i,i,i,i
CCOC(=O)c1ccccc1-c1csc(N)n1,i,81,i,i,i
CCCCC[n+]1ccn(-c2nc3ccccc3nc2[N-]S(=O)(=O)c2ccc(C)cc2)c1,i,i,i,i,i
